These results are taken from ChEMBL document CHEMBL1914320, “C4-alkylthiols with activity against Moraxella catarrhalis and Mycobacterium tuberculosis” (Bioorg Med Chem, 2011).

As usually defined, the MBC is the lowest tested concentration that kills the bacteria rather than only halting them. A low value points to more potent killing.

In data set [1] the test system is Escherichia coli. The data set is described as follows: Antibacterial activity against non-beta-lactamase producing Escherichia coli ATCC 25922 after 48 hrs by microdilution broth method. In kind it is functional, organism-based. An outline of the steps: (§1)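 Broth microdilution followed CLSI guidelines. Compound was dissolved in 95% ethanol, diluted at least 10-fold into Mueller-Hinton broth, then serially two-fold diluted from 500 to 15.6 μg/mL. Actively growing culture was added at 5 × 10^5 cells/mL. Plates ran 48 h at 37 °C, scored for visible growth at 24 and 48 h. MIC was the lowest concentration without growth. For MBC, 10 μL from each clear well was plated on MH agar. Controls were ethanol and penicillin. Triplicate.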

Data set [2] concerns Moraxella catarrhalis. The data set is described as follows: Antibacterial activity against beta-lactamase producing Moraxella catarrhalis isolate 2 at 10 ug/disc after overnight incubation by disc diffusion assay. The data set is classed as functional. The settings on record: for zone of inhibition at 10 µg/disc: read-out: IZ. In a few lines:
(§2)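 Isolates were held at −80 °C. Five colonies were suspended in Mueller-Hinton broth to a 0.5 McFarland density and swabbed onto MH agar. Discs carried 10 μg compound, applied in methanol and dried at room temperature. Plates were incubated overnight at 37 °C, and the zone of inhibition was measured in mm from the disc edge. Controls were methanol-only and penicillin discs. Run blinded, in triplicate.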
(In agar diffusion tests the substance spreads into inoculated agar from a disc or well.)

For data set [3], the system named is Escherichia coli. Nature of the data set: Antibacterial activity against non-beta-lactamase producing Escherichia coli ATCC 25922 at 10 ug/disc after overnight incubation by disc diffusion assay. The data set is classed as functional, organism-based. In a few lines: as §2
The test system of data set [4] is Pseudomonas aeruginosa. Nature of the data set: Antibacterial activity against non-beta-lactamase producing Pseudomonas aeruginosa ATCC 27853 at 10 ug/disc after overnight incubation by disc diffusion assay. The data set is classed as functional, organism-based. In a few lines: as §2
The test system of data set [5] is Enterococcus faecalis. Nature of the data set: Antibacterial activity against non-beta-lactamase producing Enterococcus faecalis ATCC 29212 at 10 ug/disc after overnight incubation by disc diffusion assay. In kind it is functional, organism-based. An outline of the steps:
as §2

Data set [6] concerns Moraxella catarrhalis. Nature of the data set: Antibacterial activity against beta-lactamase producing Moraxella catarrhalis isolate 5 at 10 ug/disc after overnight incubation by disc diffusion assay. The following applies: for zone of inhibition at 10 µg/disc: read-out: IZ. The data set is classed as functional. In a few lines: as §2
Data set [7] relates to Moraxella catarrhalis. Nature of the data set: Antibacterial activity against beta-lactamase producing Moraxella catarrhalis isolate 3 at 10 ug/disc after overnight incubation by disc diffusion assay. The data set is classed as functional. In a few lines:
as §2

For data set [8], the system named is Staphylococcus aureus. The data set is described as follows: Antibacterial activity against non-beta-lactamase producing Staphylococcus aureus ATCC 25923 at 10 ug/disc after overnight incubation by disc diffusion assay. The data set is classed as functional, organism-based. An outline of the steps:
as §2

Data set [9] has as its system Pseudomonas aeruginosa. Nature of the data set: Antibacterial activity against non-beta-lactamase producing Pseudomonas aeruginosa ATCC 27853 after 48 hrs by microdilution broth method. In kind it is functional, organism-based. In a few lines:
as §1

Data set [10] in a line: Chemical stability of the compound assessed as compound degradation after 48 hrs by NMR analysis. The data set is classed as physicochemical.
Data set [11] relates to Moraxella catarrhalis. Nature of the data set: Antibacterial activity against beta-lactamase producing Moraxella catarrhalis isolate 1 at 10 ug/disc after overnight incubation by disc diffusion assay. The data set is classed as functional. An outline of the steps:
as §2

Data set [12] has as its system Enterococcus faecalis. The data set is described as follows: Antibacterial activity against non-beta-lactamase producing Enterococcus faecalis ATCC 29212 after 48 hrs by microdilution broth method. In kind it is functional, organism-based. An outline of the steps:
as §1
On the technique in general: In broth dilution the organism is exposed to a series of concentrations in liquid medium.

Data set [13] concerns Staphylococcus aureus. Nature of the data set: Antibacterial activity against non-beta-lactamase producing Staphylococcus aureus ATCC 25923 after 48 hrs by microdilution broth method. In kind it is functional, organism-based. In a few lines: as §1
Data set [14] relates to Moraxella catarrhalis. Nature of the data set: Antibacterial activity against beta-lactamase producing Moraxella catarrhalis isolate 4 at 10 ug/disc after overnight incubation by disc diffusion assay. The data set is classed as functional. In a few lines:
as §2

In data set [15] the test system is Moraxella catarrhalis. Nature of the data set: Antibacterial activity against beta-lactamase producing Moraxella catarrhalis isolate 4 after 48 hrs incubation by microdilution broth method. In kind it is functional. The following applies: isolate 4, 48 h. An outline of the steps: as §1
In data set [16] the test system is Moraxella catarrhalis. Nature of the data set: Antibacterial activity against beta-lactamase producing Moraxella catarrhalis isolate 2 after 48 hrs incubation by microdilution broth method. The data set is classed as functional. The following applies: isolate 2, 48 h. In a few lines:
as §1

Data set [17] relates to Moraxella catarrhalis. The data set is described as follows: Antibacterial activity against beta-lactamase producing Moraxella catarrhalis isolate 1 after 48 hrs incubation by microdilution broth method. The data set is classed as functional. The settings on record: isolate 1, 48 h. An outline of the steps: as §1
Data set [18] has as its system Moraxella catarrhalis. The data set is described as follows: Antibacterial activity against beta-lactamase producing Moraxella catarrhalis isolate 3 after 48 hrs incubation by microdilution broth method. The data set is classed as functional. The following applies: isolate 3, 48 h. In a few lines: as §1
Data set [19] has as its system Mycobacterium tuberculosis. Nature of the data set: Antimycobacterial activity against wild type Mycobacterium tuberculosis H37Rv by Alamar blue assay. The data set is classed as functional. On the technique in general: Alamar Blue is a resazurin reagent that responds to reducing activity.
The test system of data set [20] is Moraxella catarrhalis. The data set is described as follows: Antibacterial activity against beta-lactamase producing Moraxella catarrhalis isolate 5 after 48 hrs incubation by microdilution broth method. The data set is classed as functional. The following applies: isolate 5, 48 h. In a few lines:
as §1

In data set [21] the test system is Moraxella catarrhalis. The data set is described as follows: Antibacterial activity against beta-lactamase producing Moraxella catarrhalis isolate 6 after 48 hrs incubation by microdilution broth method. The data set is classed as functional. The following applies: isolate 6, 48 h. In a few lines:
as §1

Data set [22] concerns Moraxella catarrhalis. The data set is described as follows: Antibacterial activity against beta-lactamase producing Moraxella catarrhalis isolate 6 at 10 ug/disc after overnight incubation by disc diffusion assay in presence of 1 mol equiv of glutathione. The data set is classed as functional.
The test system of data set [23] is Moraxella catarrhalis. The data set is described as follows: Antibacterial activity against beta-lactamase producing Moraxella catarrhalis isolate 2 at 10 ug/disc after overnight incubation by disc diffusion assay in presence of 1 mol equiv of glutathione. The data set is classed as functional. The following applies: read-out: IZ.
Data set [24] relates to Moraxella catarrhalis. The data set is described as follows: Antibacterial activity against beta-lactamase producing Moraxella catarrhalis isolate 1 at 10 ug/disc after overnight incubation by disc diffusion assay in presence of 1 mol equiv of glutathione. In kind it is functional. The settings on record: read-out: IZ.
For data set [25], the system named is Moraxella catarrhalis. The data set is described as follows: Antibacterial activity against beta-lactamase producing Moraxella catarrhalis isolate 6 at 10 ug/disc after overnight incubation by disc diffusion assay. The data set is classed as functional. In a few lines: as §2
In data set [26] the test system is Moraxella catarrhalis. Nature of the data set: Antibacterial activity against beta-lactamase producing Moraxella catarrhalis isolate 3 at 10 ug/disc after overnight incubation by disc diffusion assay in presence of 1 mol equiv of glutathione. The data set is classed as functional.
The test system of data set [27] is Moraxella catarrhalis. Nature of the data set: Antibacterial activity against beta-lactamase producing Moraxella catarrhalis isolate 4 at 10 ug/disc after overnight incubation by disc diffusion assay in presence of 1 mol equiv of glutathione. In kind it is functional. The settings on record: read-out: IZ.
Data set [28] concerns Moraxella catarrhalis. Nature of the data set: Antibacterial activity against beta-lactamase producing Moraxella catarrhalis isolate 5 at 10 ug/disc after overnight incubation by disc diffusion assay in presence of 1 mol equiv of glutathione. The data set is classed as functional. The following applies: read-out: IZ.

Converted amounts (≈) assume the structure as drawn. The source made the active and inactive calls. The calls are words filed in the database; no cut-off is given here. Where only a bound is given, the exact number is not on record here.

`CCOC(=O)C/N=C\C(S)(CC)CC`: the result with Escherichia coli [1], with Escherichia coli [3], with Pseudomonas aeruginosa [4], in the data set with Enterococcus faecalis [5], in the data set on Staphylococcus aureus [8] and in the data set with Pseudomonas aeruginosa [9] was inactive. Besides, the outcome in the data set with Enterococcus faecalis [12] and in the data set on Staphylococcus aureus [13] was inactive. The zone of inhibition at 10 µg/disc in the data set with Moraxella catarrhalis [2] was determined as 2 mm; in the data set with Moraxella catarrhalis [6], 11 mm. The “inhibition zone (IZ)” value in the data set on Moraxella catarrhalis [7], in the data set on Moraxella catarrhalis [11] and with Moraxella catarrhalis [14] was “inactive” in each case. Further, the Percent compound degraded in data set [10] (48 h) came to 10%.

As for `CCOC(=O)C/N=C\C(CC)(CC)SSC(/C=N/CC(=O)OCC)(CC)CC`, the outcome in the data set on Escherichia coli [1], with Escherichia coli [3], in the data set on Pseudomonas aeruginosa [4], with Enterococcus faecalis [5], in the data set on Staphylococcus aureus [8] and in the data set on Pseudomonas aeruginosa [9] was inactive. The outcome in the data set with Enterococcus faecalis [12] and with Staphylococcus aureus [13] was inactive. Besides, the degraded at 48 h in data set [10] (read-out: Drug metabolism) came out at 10%.

As for `O=C1CC(Sc2cccs2)N1` (racemic), the result in the data set on Escherichia coli [1], in the data set with Escherichia coli [3], in the data set with Pseudomonas aeruginosa [4], with Enterococcus faecalis [5], with Staphylococcus aureus [8] and with Pseudomonas aeruginosa [9] was inactive. Moreover, the outcome in the data set on Enterococcus faecalis [12] and with Staphylococcus aureus [13] was inactive. The “inhibition zone (IZ)” value with Moraxella catarrhalis [2], in the data set on Moraxella catarrhalis [6], in the data set on Moraxella catarrhalis [7], in the data set on Moraxella catarrhalis [11] and in the data set on Moraxella catarrhalis [14] was “inactive” each time. In addition, the MBC in the data set on Moraxella catarrhalis [15] is 500 µg/mL (≈ 2700 µM); against Moraxella catarrhalis [16], above 500 µg/mL; against Moraxella catarrhalis [17], above 500 µg/mL; against Moraxella catarrhalis [18], 500 µg/mL (≈ 2700 µM); in data set [19], 100 µg/mL (≈ 540 µM); in the data set with Moraxella catarrhalis [20] it was 500 µg/mL (≈ 2700 µM). The MBC in the data set on Moraxella catarrhalis [21] was above 500 µg/mL.

In the case of `O=C1CC(Sc2ccc(S)cc2)N1` (racemic), the result with Escherichia coli [1], in the data set with Escherichia coli [3], in the data set with Pseudomonas aeruginosa [4], in the data set with Enterococcus faecalis [5], in the data set with Staphylococcus aureus [8] and with Pseudomonas aeruginosa [9] was inactive. Further, the outcome in the data set with Enterococcus faecalis [12] and with Staphylococcus aureus [13] was inactive. In addition, the “inhibition zone (IZ)” value with Moraxella catarrhalis [22], with Moraxella catarrhalis [25], in the data set with Moraxella catarrhalis [26], in the data set on Moraxella catarrhalis [7] and in the data set on Moraxella catarrhalis [11] was “inactive” each time. Further, the zone of inhibition at 10 µg/disc with Moraxella catarrhalis [2] was 8 mm; in the data set on Moraxella catarrhalis [23] it was 7 mm; in the data set on Moraxella catarrhalis [24], 7 mm; in the data set on Moraxella catarrhalis [6], 8 mm; in the data set on Moraxella catarrhalis [27], 7 mm; with Moraxella catarrhalis [28], 7 mm. Further, the zone of inhibition at 10 µg/disc in the data set on Moraxella catarrhalis [14] (read-out: IZ) stood at 7 mm. For the same compound, the MBC was 500 µg/mL (≈ 2370 µM) in the data set on Moraxella catarrhalis [15]; 125 µg/mL (≈ 592 µM) against Moraxella catarrhalis [16]; 250 µg/mL (≈ 1180 µM) in the data set with Moraxella catarrhalis [17]; 125 µg/mL (≈ 592 µM) against Moraxella catarrhalis [18]; 25 µg/mL (≈ 118 µM) in [19]; 125 µg/mL (≈ 592 µM) in the data set with Moraxella catarrhalis [20]. In the data set with Moraxella catarrhalis [21], this compound returned an MBC of 125 µg/mL (≈ 592 µM).
